UPR CHOP act = activators of apoptotic CHOP UPR arm, primary screen, cell-based, CHO-CHOP luciferase reporter, luminescence, uHTS; UPR activation; percent of tunicamycin response over DMSO baseline; activation, % at 10 µM; hit rate 0.34% among 330,000;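 active = at 10 µM dose, activation of 40% or more, normalized to positive control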;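 also: 100% = tunicamycin at 10 µg/mL and 0% = DMSO alone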
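Assay system: CHO-CHOP cells, stable luciferase reporter of PERK-eIF2a-CHOP signalling / Buffer or medium: F12 plus 10% serum / Compound dosing: one dose, 10 µM in 0.5% DMSO / Times: 6 h compound treatment, 37 °C / Technique: luciferase luminescence / Read-out: % reporter activation, DMSO baseline versus tunicamycin full activation / Benchmarks: tunicamycin and DMSO controls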
ANO1 activ = TMEM16A chloride channel activators or potentiators, primary screen, cell-based, HTS; Anoctamin-1 (Mus musculus), Q8BHY3; AID 623877, 2012; hit rate 0.3% among 340,000; B-score at 10 µM; HEK293 TMEM16A/YFP-H148Q/I152L, iodide quench fluorescence; active compounds read low;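 active = fluorescence-ratio B-score plate-corrected deviation score at least 3 library SD below zero, with starting fluorescence score within 5 deviations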;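 also: channel opened by trigger with iodide after compound preincubation; score built on the fluorescence ratio of max minus min over baseline; more negative score means more quench and so TMEM16A activation or potentiation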
Target sequence (Q8BHY3 whole entry, looked up): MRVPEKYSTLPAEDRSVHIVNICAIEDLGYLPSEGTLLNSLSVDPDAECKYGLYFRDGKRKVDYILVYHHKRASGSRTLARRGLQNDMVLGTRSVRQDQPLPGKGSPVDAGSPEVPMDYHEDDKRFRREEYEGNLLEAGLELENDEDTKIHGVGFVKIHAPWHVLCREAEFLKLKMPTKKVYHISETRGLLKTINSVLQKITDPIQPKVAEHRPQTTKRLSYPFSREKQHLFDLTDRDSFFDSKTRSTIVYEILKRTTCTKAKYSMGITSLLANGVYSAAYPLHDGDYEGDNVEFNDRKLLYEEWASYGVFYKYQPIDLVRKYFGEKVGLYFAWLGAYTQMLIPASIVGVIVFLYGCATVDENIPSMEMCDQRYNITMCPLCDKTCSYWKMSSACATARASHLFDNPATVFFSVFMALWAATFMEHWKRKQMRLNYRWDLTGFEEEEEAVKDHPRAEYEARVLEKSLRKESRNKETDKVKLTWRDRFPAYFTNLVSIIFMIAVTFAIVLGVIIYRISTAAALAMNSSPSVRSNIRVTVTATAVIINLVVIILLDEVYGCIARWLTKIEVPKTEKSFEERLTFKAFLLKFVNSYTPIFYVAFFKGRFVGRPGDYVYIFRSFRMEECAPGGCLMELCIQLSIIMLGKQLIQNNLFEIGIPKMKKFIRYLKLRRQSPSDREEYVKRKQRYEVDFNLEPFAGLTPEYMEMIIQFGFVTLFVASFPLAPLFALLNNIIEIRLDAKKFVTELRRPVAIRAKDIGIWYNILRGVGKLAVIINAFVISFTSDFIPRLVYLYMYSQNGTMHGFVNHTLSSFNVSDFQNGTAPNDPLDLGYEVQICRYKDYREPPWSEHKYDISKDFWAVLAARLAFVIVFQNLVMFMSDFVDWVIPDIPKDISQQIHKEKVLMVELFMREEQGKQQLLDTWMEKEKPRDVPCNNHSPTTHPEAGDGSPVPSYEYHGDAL
TMEM16A inh = TMEM16A chloride channel inhibitors, primary screen, cell-based, HTS; HEK293 TMEM16A/YFP iodide influx fluorescence, ionomycin; hit rate 1.2% among 310,000; normalized B-score (activity score, 25-100; higher = stronger inhibition) at 10 µM;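 active = ratio plate-corrected score three or more library SD toward inhibition, starting fluorescence score within five deviations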;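 also: score derived from kinetic fluorescence span divided by baseline fluorescence per well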
CHOP inh = inhibitors of CHOP promoter induction, primary screen, cell-based, unfolded protein response, luciferase reporter. CHO-K1 CHOP-promoter luciferase, tunicamycin-induced, 15-18 h. hit rate 3.8% among 220,000. inhibition, % at 10 µM. AID 2732, 2010;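 active = compounds that reduced the stress-induced luciferase reporter signal by more than about 70% of percent inhibition, limit read from the data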;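 also: 0% = tunicamycin plus vehicle and 100% = wells without tunicamycin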
XBP1 UPR activ = activators of adaptive XBP1 UPR arm, primary screen, cell-based, CHO-XBP1 luciferase reporter, luminescence, uHTS. IRE1-XBP1 UPR activation; percent of tunicamycin response, DMSO as zero. activation, % at 20 µM. hit rate 0.33% among 330,000;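 active = versus positive control, 20 µM dose yields 30% or more activation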;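 also: 100% = tunicamycin at 10 µg/mL and 0% = DMSO only wells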
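Test system: CHO-XBP1 luciferase reporter cells | Buffer or medium: Serum-containing F12 medium, 10% FBS | Schedule: 6 h compound exposure at 37 °C, 5% CO2 | Detection: Steady-Glo luciferase glow luminescence, 10 min after reagent addition | Read-out basis: Activation, % of tunicamycin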
Lipid droplet = inhibitors of hepatocyte lipid droplet formation, primary screen, imaging, high-throughput imaging, BODIPY stain. AML12 mouse hepatocytes, oleate lipid droplets. hit rate 0.4% among 240,000. inhibition, % at 6.5 µM. AID 1656, 2009;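 active = lipid droplet intensity inhibited by at least 50%, with more than 500 cells counted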
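Test system: AML12 mouse liver cells; schedule: overnight exposure; technique: high-content imaging of BODIPY-stained droplets and DAPI nuclei; read-out: % inhibition of corrected integrated BODIPY droplet signal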
Hep lipid conf = hepatocyte lipid droplet accumulation inhibitors, confirmation, imaging, AML12 mouse hepatocytes, single concentration, high-content. shares compounds with Lipid droplet. BODIPY lipid droplet imaging; droplets induced with 100 µM oleic acid. inhibition, % at 5.2 µM. hit rate 65% among 870. AID 463183, 2010;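 active = inhibition of lipid droplet metric at least 50%, with more than 300 cells in each of four replicates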;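 also: plate controls were DMSO with oleic acid for no effect and 5 µM Triacsin-C for full effect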
AML12 tox img = AML12 hepatocyte cytotoxicity, counter-screen for hepatic lipid droplet formation project, imaging, DAPI nuclear morphology imaging | shares compounds with Lipid droplet | AML12 mouse hepatocytes; active compounds read high; cells fed 100 µM oleate overnight | z-score at 5 µM | hit rate 3% among 870 | AID 463200, 2010; in the data active = z-score above about 6.3;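 also: compound exposure lasted overnight at 37 °C before fixation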
AML12 tox conf = AML12 hepatocyte cytotoxicity, confirmation, cytotoxicity control for hepatic lipid droplet formation project, cell-based, single concentration | AML12 mouse hepatocyte viability, ATP luminescence; cells loaded with 100 µM oleic acid | 530 tested, under 10 active | cytotoxicity, % at 50 µM | AID 463219, 2010 | shares compounds with Lipid droplet;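 active = cytotoxicity above 50% in each of four replicates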;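 also: compound exposure lasted overnight at 37 °C before the ATP read; 0% = DMSO-treated cells and 100% = wells with no cells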
Numbers without * were called inactive; i = inactive; x = no result shown; ! = not active in a repeat. Sampled rows, rich in hits. Any-hit rate of the full collection: about 4.2%.

SMILES	UPR CHOP act	ANO1 activ	TMEM16A inh	CHOP inh	XBP1 UPR activ	Lipid droplet	Hep lipid conf	AML12 tox img	AML12 tox conf
O=C(O)Cc1cn(-c2ccccc2)nc1-c1ccccc1	0	i	i	7	-2	9	x	x	x
COc1ccc(-c2cc(C(=O)OCC(=O)c3ccc(C)c([N+](=O)[O-])c3)c3ccccc3n2)cc1	2	i	i	39	-1	18	x	x	x
Cc1c(Cc2ccccc2)c(=O)oc2c(C)c(OCc3nn[nH]n3)ccc12	-3	i	i	-7	-5	x	x	x	x
Cc1cccc(OC(=O)Cn2c(C(F)(F)F)nc3ccccc32)c1	-2	i	i	5	-2	x	x	x	x
O=C(NCCO)c1cc2ccccc2cc1O	0	i	i	15	-2	50*!	7	-0.75	x
CCc1cccc(NC(=O)CCc2c(C)nn(-c3ccc(N4CCCCC4)nn3)c2C)c1	6	i	i	x	-3	-1	x	x	x
O=C(c1ccc2c(=O)n(Cc3ccc4c(c3)OCO4)c(=S)[nH]c2c1)N1CCCCC1	4	i	i	92*	-1	x	x	x	x
O=c1[nH]c(NCCO)nc2c1C1(CCCC1)Cc1ccccc1-2	2	i	i	31	-2	x	x	x	x
O=C(CCCCCNC(=O)c1ccccc1Cl)N/N=C/c1ccco1	-3	i	i	11	-5	4	x	x	x
COC(=O)CSc1cc(C)nc2ccc(OC)cc12	0	i	i	3	-3	x	x	x	x
COc1ccc(CCn2ccc(O)c(Cc3ccc(Cl)cc3)c2=O)cc1OC	-1	i	i	57	-2	61*	106*	0.55	4
COc1ccc(CCNC(=O)C2CCN(S(=O)(=O)c3ccc(F)cc3)CC2)cc1	0	i	i	x	-4	-2	x	x	x
CCN1CCN(Cc2ccc(NC(=O)c3ccc(C)c(NC(=O)C(=O)c4c[nH]c5ccccc45)c3)cc2C(F)(F)F)CC1	25	i	i	92*	17	63*	0	6.3*	x
COC(=O)[C@H](Cc1ccccc1)NC(=O)Cn1cnc2c(NCc3ccccc3)ncnc21	1	x	x	x	-2	x	x	x	x
Cc1cccc(C(C(=O)NC2CCCC2)N(C(=O)c2csnn2)C2CCCC2)c1 (stereo not given)	3	i	i	x	-3	77*	74*	-0.49	12
CC(C(=O)O/N=C(\N)c1ccccn1)c1ccc([N+](=O)[O-])cc1 (stereo not given)	0	i	i	x	-4	-6	x	x	x
COC(=O)c1ccc(C2=NOC(C)(c3sc(-c4ccc(Cl)cc4)nc3C)C2)cc1 (stereo not given)	-1	i	i	-16	1	56*	58*	-0.091	6
CC(Sc1nnc(Nc2ccccc2)s1)C(=O)Nc1nc(-c2ccccc2)cs1 (stereo not given)	2	i	i	-14	0	54*	96*	-0.7	12
O=C(Oc1cccc(/C=N/Nc2nc(Nc3ccccc3)nc(N3CCOCC3)n2)c1)c1ccco1	9	i	i	38	3	120*	42	13*	x
CCOc1cc(Br)c(CC(=O)NC2CCCCCC2)cc1OCC	3	i	i	x	0	116*	108*	0.016	9
Cc1ccc(S(=O)(=O)CCC(=O)OC2CC(C)OC2=O)cc1 (stereo not given)	0	i	x	x	-2	x	x	x	x
COCCn1cnc2c(c1=O)c1nc3ccccc3nc1n2/N=C/c1ccc(OC)c(OC)c1	24	i	i	28	17	53*	5	0.69	x
CC(=O)c1ccccc1C(=O)N1CCCC(C(=O)c2ccc(C(F)(F)F)cc2)C1 (stereo not given)	7	i	i	x	-3	-4	x	x	x
COC(=O)c1cc(Cl)c(NC(=O)C(C)C)cc1OC	3	i	i	-11	-4	-1	x	x	x
COc1ccccc1N1CCN(C(=O)COc2ccc(S(=O)(=O)NC(C)(C)C)cc2)CC1	3	x	i	-1	0	64*	85*	-0.12	x
SMILES	UPR CHOP act	ANO1 activ	TMEM16A inh	CHOP inh	XBP1 UPR activ	Lipid droplet	Hep lipid conf	AML12 tox img	AML12 tox conf
Cc1oc(-c2ccccc2F)nc1CS(=O)(=O)CC(=O)N1CCN(c2ccccc2)CC1	10	i	i	58	5	x	x	x	x
O=C1C(Cl)=C(N2CCN(Cc3ccccc3)CC2)C(=O)N1c1ccccc1	0	i	i	54	0	1	x	x	x
Cc1ccc(C(=O)NCC(=O)OCC(=O)/C=C2\N(C)c3ccccc3C2(C)C)cc1C	-2	i	i	36	0	-11	x	x	x
COc1ccccc1NC(=O)C1CCN(C(=O)NCc2ccccc2)CC1	0	i	i	x	0	51*	80*	-0.54	3
CCOC(=O)N1CCN(c2c(NCc3ccccc3Cl)c(=O)c2=O)CC1	2	i	i	5	-2	17	x	x	x
COc1ccc2c(c1)OC[C@H]1[C@H]2N2C(=O)CNC(=O)[C@@]2(C)[C@H]1c1ccccc1	1	x	x	x	-3	x	x	x	x
Cc1ccc(N2C(N)=C(C#N)C(c3cc(CN4CCOCC4)cs3)C3=C2CC(C)(C)CC3=O)cc1 (stereo not given)	0	i	i	7	-3	75*	87*	0.078	3
CCc1ccc(NC(=O)CSc2nc3ccccc3nc2N2CCCC2)cc1	3	i	i	x	-2	74*	101*	0.98	1
Cc1ccc(-c2nnc(OCc3cccnc3)c3ccccc23)cc1	3	i	i	28	-3	67*	86*	0.77	15
NS(=O)(=O)c1ccc(NC(=O)CSc2n[nH]c(=O)n2C2CC2)cc1	-1	i	x	x	-2	x	x	x	x
O=C1OCCN/C1=C\C(=O)c1ccc(Cl)cc1	3	i	i	-9	-1	17	x	x	x
COc1ccc(/C=C2\N=C(c3ccc(C)cc3)OC2=O)cc1	3	i	i	x	-2	0	x	x	x

Source: PubChem BioAssay (several laboratories)
